# Assay outcomes deposited in PubChem by several laboratories.
# Hsp70 activator – Hsp70 transcriptional activation, primary screen. HeLa Hsp70 promoter luciferase reporter, luminescence; scaled: vehicle 0, proteasome-inhibitor control 100%. activation, % at 10 µM. 200,000 compounds, 0.04% hits;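 active = activation above the mean across all tested compounds plus 3 SD, cutoff set per campaign, cut at about 5.5% in these data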;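 also: 100% = MG132 at 30 µM as the positive control and 0% = DMSO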
# HSF-1 act – increases HSF-1 driven luciferase reporter signal; activation, % at 9 µM; AID 504408; 300,000 compounds, 1.7% hits; NIH3T3-HGL HSF-1 luciferase reporter, MG132, 8 h; 100% = twice DMSO control signal;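 active = mean replicate activation of at least 50% with a set share of replicates each reaching 50%; inconclusive = only one of those two conditions met; inactive = mean below 50% and too few replicates reaching it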;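 also: 0% = median of the neutral control wells and 100% = twice that signal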
# HSF1 inh – HSF1 inhibition; NIH3T3-HGL HSE-luciferase, MG132-induced, luminescence 8 h; active compounds read low; activity change, negative = inhibition, % at 7.5 µM (by protocol); 300,000 compounds, 0.77% hits; AID 2098;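 active = more than half of replicate wells show activity change below -50%, luminescence cut by over half; inconclusive = some wells, but at most half, below -50%; inactive = no replicate well below -50%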;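 also: luciferase reports HSF-1 transcriptional activity via heat shock element; 0% = median of DMSO wells and -100% = zero luminescence signal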
# T cruzi repl – blocks replication of Trypanosoma cruzi | 300,000 compounds, 1.4% hits | T. cruzi beta-gal in NIH3T3, luminescence, 90 h | AID 1885 | inhibition, % (concentration not given with the values);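 active = mean inhibition across valid replicates above about 55%, limit read from the data; inconclusive = mean below that limit but half or more replicates reach it; inactive = mean below it, under half of replicates reach it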;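 also: signal also drops with host cell toxicity which is not excluded here; 0% = plate median of DMSO wells and 100% = zero luminescence signal; higher percent means less beta-gal luminescence so fewer parasites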
#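 Read-out: Parasite load inhibition, % | Test system: Mouse NIH/3T3 fibroblasts infected with β-gal-expressing T. cruzi Tulahuen C4 | Amount: 5,000 cells/well | Medium: DMEM, 2% fetal bovine serum | Signal: GalScreen β-gal luminescence, detergent lysis, 60 min | Timing: 3 h attach, ≥90 h co-culture | Also added: Tulahuen C4 trypomastigotes, 5000/well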
# L major viab – Leishmania major promastigote growth inhibition. 200,000 compounds, 9% hits. AID 1063. inhibition, % at 10 µM. Leishmania major promastigotes, resazurin fluorescence viability; in the data active = inhibition above about 50%;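 also: promastigotes grown with compound for 44 hours at 28 °C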
# * hit, by the source's call; ? = inconclusive; · = no result given. Only a selection was taken, and hits are over-represented in it overall.
SMILES,Hsp70 activator,HSF-1 act,HSF1 inh,T cruzi repl,L major viab
COc1ccc(/C=C/C(=O)Nc2ccccc2C(=O)NCC(c2ccc(OC)cc2)N(C)C)cc1 (stereo not given),·,-59.7,-59.5*,3.3,·
O=C(NCc1ccccc1)c1onc(CSc2ccccc2)c1C(=O)NCC1CC1,·,8.8,8.4,58.3*,·
CCc1sc(C(=O)NCCCN2CCCC2=O)cc1Br,·,-13.5,-4.7,-8.5,·
COc1cc(/C=N/NC(=O)c2ccc(CN3c4cccc5cccc(c45)S3(=O)=O)cc2)cc(OC)c1O,-0.4,-5.4,-1.8,17.8,-8.4
Cc1ccc(-n2nc3c(=O)n(C(C)C(=O)NCc4ccco4)nc(C)c3c2C)cc1 (stereo not given),·,-34.5,-16.9,-8.6,·
Cc1ccc(S(=O)(=O)NCCSc2nnnn2-c2ccc(C(N)=O)cc2)cc1,-0.2,6.3,-3.4,-1.6,24.6
Cc1cccn2c(=O)c3cc(S(=O)(=O)c4ccc(F)cc4)c(=N)n(Cc4ccco4)c3nc12,·,97.7*,50.0,5.8,·
CCOc1ccc(NC(=O)c2cc(S(=O)(=O)N3CCOCC3)cn2C)cc1,·,-9.5,-6.7,9.6,·
Cc1ccnc(N2CCCC(C(=O)NCc3cccs3)C2)n1 (stereo not given),0.7,-72.3,-65.7*,-5.0,1.6
CCOc1ccccc1NC(=S)N(CCCN1CCOCC1)Cc1cn(C)c2ccccc12,-0.2,9.8,-2.6,13.5,64.9*
Cc1ccc(NC(=O)CSc2nc(N)c3cc4c(nc3n2)CCCC4)cc1,0.0,15.5,8.6,-19.5,93.1*
Cc1cccc(N=C2NC(=O)/C(=C3/C(=O)N(C)c4ccccc43)S2)c1C,0.0,-4.7,6.0,4.9,68.0*
Cc1cc(C)n(-c2cccc(C(=O)O)c2)n1,-0.2,-1.5,-1.0,-3.1,-11.0
CCC(C(=O)NCc1ccco1)N(C(=O)CNS(=O)(=O)c1ccccc1)C1CCCCC1 (stereo not given),-0.2,-5.1,-6.4,13.1,39.7
O=C(NCC1CC1)c1cc([N+](=O)[O-])cc([N+](=O)[O-])c1,·,35.8,2.6,61.2*,·
CSCCC(NC(N)=O)C(=O)Nc1cccc(C#N)c1 (stereo not given),-0.2,15.7,-1.9,-2.6,1.7
O=C(Nc1ccon1)C12CC3CC(C1)CC(n1cnc([N+](=O)[O-])n1)(C3)C2,0.1,-10.0,-5.4,59.2*,61.9*
Cn1c(SCc2cccc(C(F)(F)F)c2)nnc1-c1ccco1,-0.3,58.7*,9.0,4.4,8.0
COc1ccccc1C(=O)N1CCN(Cc2cccnc2)CC1,·,-9.4,-2.5,17.9,·
COc1ccc(CN2CCC(C(=O)Nc3ccc(Oc4cccnc4)cc3)CC2)c(C)c1C,·,-88.3,-82.8*,12.8,·
Cc1cnc(NC(=O)Cc2ccccc2Cl)s1,·,-11.8,-8.5,-15.9,·
CCN(CC)Cc1c(O)ccc2c1O/C(=C\C=C\c1ccccc1)C2=O,·,116.2*,82.1,60.4*,·
CC1(C(=O)NC2CCCCC2)CCC(=O)N1Cc1ccc2c(c1)OCO2 (stereo not given),·,-5.6,-2.6,-1.3,·
CCCCNC(=S)N1CCn2cccc2C1c1ccc(F)cc1 (stereo not given),-0.3,6.4,4.5,10.3,51.9*
O=C1CCCN1CCCNc1nc2c(S(=O)(=O)c3ccc(Br)cc3)nnn2c2ccccc12,·,-0.5,1.1,5.9,·
SMILES,Hsp70 activator,HSF-1 act,HSF1 inh,T cruzi repl,L major viab
CCC1CCCCN1C(=O)COc1c(Br)cc(Br)c2cccnc12 (stereo not given),0.0,-16.0,-7.5,14.3,28.4
O=[N+]([O-])c1nn(-c2ccc3c(c2)OCCO3)n(O)c1=NC1CCCCC1,-0.1,-4.5,3.4,41.7,70.1*
CCOC(=O)c1cc(C(=O)OCC)cc(-n2c(C)cc(C(=O)CN3CCOCC3)c2C)c1,-0.2,-4.7,-12.5,-0.3,93.1*
O=C(O)c1cccc(S(=O)(=O)N(Cc2ccccc2)c2cccc(C(F)(F)F)c2)c1,·,-15.4,0.5,-10.2,·
Clc1ccc(COc2ccccc2CNCc2cccnc2)cc1,-0.2,-7.9,12.5,?,98.8*
COc1cc(N)c(Cl)cc1C(=O)N[C@@H]1CCN(CCCOc2ccc(F)cc2)C[C@@H]1OC,-0.1,·,·,·,·
COc1ccc(CCNC(=O)CC2SC(=NCCc3ccccc3)NC2=O)cc1 (stereo not given),0.6,8.0,0.9,-16.1,-0.9
O=S(=O)(NCC(c1cccnc1)N1CCN(c2ccc(F)cc2)CC1)c1ccccc1 (stereo not given),-0.2,-0.4,5.5,58.7*,91.9*
Cc1ccc(S(=O)(=O)Nc2ccc(O)c(Sc3ncn[nH]3)c2)cc1,-0.5,13.9,4.3,1.4,-1.3
